In ChEMBL document CHEMBL3997766, “Synthesis and pre-clinical studies of new amino-acid ester thiazolide prodrugs” (Eur J Med Chem, 2017):

Columns and labels:
[1] = system: Canis familiaris; test: Toxicity in Beagle dog assessed as effect on hematology up to 25 mg/kg, po administered as gelatin capsule once daily for 28 days measured on day 29; type: organism-based, Canis lupus familiaris; settings: in vivo, 672 h
Summary of the method: (§1)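 Sub-acute study in Beagle dogs dosed orally by gelatin capsule at 5, 15 and 25 mg/kg once a day for 28 consecutive days.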

[2] = system: Rattus norvegicus; test: Neurotoxicity in Sprague-Dawley rat assessed as labored breathing at 1000 mg/kg administered as single dose via oral gavage after 4 to 24 hrs; type: toxicity, organism-based; settings: in vivo
Summary of the method: (§2)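 Three groups of 10 rats (5M/5F) received a single dose by oral gavage of 100, 300 or 1000 mg/kg, and an untreated group served as control. Clinical signs of CNS effects were recorded at 4 and 24 h after treatment.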

[3] = system: Canis familiaris; test: Cardiotoxicity in Beagle dog up to 25 mg/kg, po administered as gelatin capsule once daily for 28 days measured 1 hr post last dose on one of last 3 days of dosing; type: toxicity, organism-based, Canis lupus familiaris; settings: in vivo
Summary of the method: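 Beagle dogs received the drug orally in a single gelatin capsule at 5, 15 or 25 mg/kg once daily for 28 consecutive days in a sub-acute toxicity study assessing systemic exposure.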

[4] = system: Rattus norvegicus; test: Toxicity in Sprague-Dawley rat assessed as erosions in stomach at 30 to 75 mg/kg administered as oral gavage qd for 28 consecutive days measured on day 29 by microscopic method; type: organism-based; settings: in vivo
Summary of the method: (§3)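 Sub-acute study in Sprague-Dawley rats: 10, 30 or 75 mg/kg given orally once a day for 28 consecutive days as a yellow suspension. There were 4 groups of up to 30 rats each (15M/15F), including a control. Body weight, clinical observations and terminal findings were assessed.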

[5] = system: Canis familiaris; test: Toxicity in Beagle dog assessed as emesis at 25 mg/kg, po administered as gelatin capsule once daily for 28 days measured on day 29 followed by 2 weeks recovery period measured on day 43; type: organism-based, Canis lupus familiaris; settings: in vivo; summary of the method: as §1
[6] = system: Plasma; test: Drug metabolism in Sprague-Dawley rat assessed as tizoxanide level in plasma administered via oral gavage qd for 28 consecutive days; type: ADME
Summary of the method: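 In a sub-acute study, Sprague-Dawley rats were dosed once daily for 28 consecutive days at 10, 30 or 75 mg/kg, given as a yellow suspension. There were four groups of up to 30 rats each (15M/15F) to assess systemic exposure.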

[7] = system: Rattus norvegicus; test: Toxicity in Sprague-Dawley rat assessed as decrease in serum total protein level at 75 mg/kg administered as oral gavage qd for 28 consecutive days followed by 2 weeks recovery period measured on day 43; type: organism-based; settings: in vivo, 336 h
Summary of the method: (§4)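 Sub-acute study in Sprague-Dawley rats dosed orally with a suspension at 10, 30 and 75 mg/kg once daily for 28 consecutive days. Four groups of up to 30 rats each (15M/15F).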

[8] = system: Rattus norvegicus; test: Toxicity in Sprague-Dawley rat assessed as mucosal hyperplasia in duodenum at 75 mg/kg administered as oral gavage qd for 28 consecutive days measured on day 29 by microscopic method; type: organism-based; settings: in vivo
Summary of the method: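 Sub-acute oral toxicity study in Sprague-Dawley rats. The drug was given once daily for 28 consecutive days at 10, 30 or 75 mg/kg, formulated as a suspension. There were 4 groups of up to 30 rats each (15 male, 15 female). The study evaluated systemic exposure to the drug.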

[9] = system: Rattus norvegicus; test: AUC (0 to t) in male Sprague-Dawley rat assessed as Tizoxanide-glucuronide level in plasma at 6 mg/kg, iv administered as single dose; type: ADME, organism-based; settings: in vivo
Summary of the method: (§5)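 Plasma tizoxanide and tizoxanide glucuronide were measured and PK parameters derived. AUCs were dose-corrected to 30 mg/kg for bioavailability.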

[10] = system: Rattus norvegicus; test: Toxicity in Sprague-Dawley rat assessed as effect on tidal volume at 100 to 1000 mg/kg administered as single dose via oral gavage; type: organism-based; settings: in vivo
Summary of the method: (§6)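 Respiratory safety study: conscious rats, 3 groups of 6 (3M/3F), given single oral-gavage doses of 100, 300 or 1000 mg/kg, with an untreated control group. Respiratory rate (breaths per minute), tidal volume and minute volume were recorded, and mortality was noted.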

[11] = system: Canis familiaris; test: Toxicity in Beagle dog assessed as change in food consumption up to 25 mg/kg, po administered as gelatin capsule once daily for 28 days; type: organism-based, Canis lupus familiaris; settings: in vivo, 672 h; summary of the method: as §1
[12] = system: Rattus norvegicus; test: Neurotoxicity in Sprague-Dawley rat assessed as decreased abdominal tone at 1000 mg/kg administered via oral gavage as single dose after 4 to 24 hrs; type: toxicity, organism-based; settings: in vivo; summary of the method: as §2
[13] = system: Rattus norvegicus; test: Toxicity in Sprague-Dawley rat assessed as eosinophilic cytoplasmic bodies in epithelial cells of duodenum at 75 mg/kg administered as oral gavage qd for 28 consecutive days measured on day 29 by microscopic method; type: organism-based; settings: in vivo; summary of the method: as §4
[14] = system: Canis familiaris; test: Toxicity in Beagle dog up to 25 mg/kg, po administered as gelatin capsule once daily for 28 days by ophthalmoscopic method; type: organism-based, Canis lupus familiaris; settings: in vivo, 672 h; summary of the method: as §1
[15] = system: Rattus norvegicus; test: Toxicity in Sprague-Dawley rat assessed as increase in spleen to body weight ratio at 75 mg/kg administered as oral gavage qd for 28 consecutive days measured on day 29; type: organism-based; settings: in vivo; summary of the method: as §4
[16] = system: Canis familiaris; test: Toxicity in Beagle dog assessed as body weight gain up to 25 mg/kg, po administered as gelatin capsule once daily for 28 days measured on day 29; type: organism-based, Canis lupus familiaris; settings: in vivo, 672 h; summary of the method: as §1
[17] = system: Plasma; test: Drug metabolism in Sprague-Dawley rat assessed as Tizoxanide in plasma at 28 mg/kg, po measured at 0.083 hrs post dose; type: ADME, organism-based; settings: in vivo
[18] = system: Rattus norvegicus; test: Toxicity in Sprague-Dawley rat assessed as effect on respiratory rate by measuring minute volume dose at 100 to 300 mg/kg administered as single dose via oral gavage; type: organism-based; settings: in vivo; summary of the method: as §6
[19] = system: Rattus norvegicus; test: Cmax in Sprague-Dawley rat assessed as tizoxanide-glucuronide level in plasma at 30 mg/kg, po administered as single dose; type: ADME, organism-based; set-up: dose 30 mg/kg, route oral; settings: in vivo
Summary of the method: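 Rats in groups of three received one compound as a single oral dose (30 mg/kg) or a single intravenous injection (6 mg/kg), with four compounds studied separately. Serial blood samples were drawn at 5, 10, 15 and 30 min and at 1, 2, 4, 8, 23 and 24 h post-dose. Plasma parent drug and metabolites were quantified and PK parameters were derived.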

[20] = system: Rattus norvegicus; test: Toxicity in Sprague-Dawley rat assessed as mixed cell inflammation in stomach at 30 to 75 mg/kg administered as oral gavage qd for 28 consecutive days measured on day 29 by microscopic method; type: organism-based; settings: in vivo; summary of the method: as §3
[21] = system: Rattus norvegicus; test: Toxicity in Sprague-Dawley rat assessed as mixed cell inflammation in stomach at 75 mg/kg administered as oral gavage qd for 28 consecutive days followed by 2 weeks recovery period by microscopic method; type: organism-based; settings: in vivo, 336 h; summary of the method: as §4
[22] = system: Rattus norvegicus; test: Neurotoxicity in Sprague-Dawley rat at 100 to 300 mg/kg, po administered via gavage as single dose after 4 to 24 hrs; type: toxicity, organism-based; settings: in vivo
Summary of the method: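 CNS safety study in rats: single oral-gavage doses of 100, 300 or 1000 mg/kg to 3 groups of 10 (5M/5F), with an untreated control group. Clinical signs (activity, abdominal tone, breathing, tremors, pain response) were recorded at 4 and 24 h after dosing, and mortality was noted.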

[23] = system: Rattus norvegicus; test: Toxicity in Sprague-Dawley rat assessed as effect on food consumption at 10 to 75 mg/kg administered as oral gavage qd for 28 consecutive days measured once per week during compound dosing; type: organism-based; settings: in vivo; summary of the method: as §3
[24] = system: Rattus norvegicus; test: Toxicity in Sprague-Dawley rat assessed as decrease in serum sodium level at 10 to 75 mg/kg administered as oral gavage qd for 28 consecutive days followed by 2 weeks recovery period measured on day 43; type: organism-based; settings: in vivo, 336 h; summary of the method: as §4
[25] = system: Rattus norvegicus; test: AUC (0 to t) in Sprague-Dawley rat assessed as Tizoxanide level at 30 mg/kg, po administered as single dose; type: ADME, organism-based; settings: in vivo; summary of the method: as §5

Structure (SMILES): CC(C)(C)[C@H](N)C(=O)Oc1ccccc1C(=O)Nc1ncc([N+](=O)[O-])s1.Cl
- Activity [1]: Non-Toxic
- Activity [2]: Toxic
- Activity [3]: Non-Toxic
- Activity [4]: Toxic
- Activity [5]: Non-Toxic
- Drug metabolism [6]: Dose-dependent effect
- Activity [7]: Toxic
- Activity [8]: Toxic
- AUCt [9]: 13600 ng·h/mL
- Activity [10]: Toxic
- Activity [11]: Non-Toxic
- Activity [12]: Toxic
- Activity [13]: Toxic
- Activity [14]: Non-Toxic
- Activity [15]: Toxic
- Activity [16]: Non-Toxic
- Drug metabolism [17]: Metabolite_Detected
- Activity [18]: Non-Toxic
- Cmax [19]: 18600 ng/mL
- Activity [20]: Toxic
- Activity [21]: Non-Toxic
- Activity [22]: Non-Toxic
- Activity [23]: Non-Toxic
- Activity [24]: Toxic
- AUCt [25]: 3120 ng·h/mL
